Laboratory results from ChEMBL document CHEMBL1149311, “Synthesis and antitumor activity of methyltriazene prodrugs simultaneously releasing DNA-methylating agents and the antiresistance drug O(6)-benzylguanine” (J Med Chem, 2004).

How the values were obtained:
[1] = Half life of hydrolysis in deuterated phosphate buffer at pD 7.8; settings: pH 7.8
NCI-H460 [2] = experiment: Antitumor activity against human NCI-H460 cells at 50 uM relative to control; format: functional
How it was run: (§1)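 Tested in the NCI three-cell-line one-dose primary anticancer prescreen. The read-out is growth as % of untreated control cells (100%) at 50 μM.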

MCF7 [3] = experiment: Antitumor activity against human MCF7 cells at 50 uM relative to control; format: functional; how it was run: as §1
SF-268 [4] = experiment: Antitumor activity against human SF268 cells at 50 uM relative to control; format: functional; how it was run: as §1
NCI-H460 [5] = experiment: Antitumor activity against human NCI-H460 cells at 100 uM relative to control; format: functional
How it was run: (§2)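 NCI three-cell-line one-dose primary anticancer prescreen at 100 µM. Growth is expressed as % of untreated control cells, with the control taken as 100%.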

MCF7 [6] = experiment: Antitumor activity against human MCF7 cells at 100 uM relative to control; format: functional; how it was run: as §2
SF-268 [7] = experiment: Antitumor activity against human SF268 cells at 100 uM relative to control; format: functional; how it was run: as §2
NCI [8] = experiment: Antitumor activity against human NCI leukemia cell line panel; format: functional, cell-based
How it was run: (§3)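 Tested in the NCI in vitro disease-oriented human tumor cell screen. The endpoints are IC50 (molar concentration giving 50% growth inhibition), TGI (total growth inhibition) and LC50 (50% net cell death). The maximal concentration tested was 100 μM. Subpanel values are means of several individual cell lines.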

[9] = system: Non-small cell lung cancer cell line; experiment: Antitumor activity against human NCI non-small cell lung cancer cell line panel; format: functional, cell-based; how it was run: as §3
NCI [10] = experiment: Antitumor activity against human NCI colon cancer cell line panel; format: functional, cell-based; how it was run: as §3
NCI [11] = experiment: Antitumor activity against human NCI CNS cancer cell line panel; format: functional, cell-based; how it was run: as §3
NCI [12] = experiment: Antitumor activity against NCI human melanoma cell line panel; format: functional, cell-based; how it was run: as §3
carcinoma cell line = experiment: Antitumor activity against human NCI ovarian carcinoma cell line panel; format: functional, cell-based; how it was run: as §3
NCI [13] = experiment: Antitumor activity against human NCI renal cancer cell line panel; format: functional, cell-based; how it was run: as §3
NCI [14] = experiment: Antitumor activity against human NCI prostate cancer cell line panel; format: functional, cell-based; how it was run: as §3
NCI [15] = experiment: Antitumor activity against human NCI breast cancer cell line panel; format: functional, cell-based; how it was run: as §3

Compound	half-life ([1]; deuterated phosphate buffer)	Activity (NCI-H460 [5])	Activity (MCF7 [6])	Activity (SF-268 [7])	also measured
COC(=O)c1ccc(OC(=O)N(C)/N=N/c2nc(OCc3ccccc3)c3nc[nH]c3n2)cc1	2.45 h	–	–	–	Activity (NCI-H460 [2]): 53%; Activity (MCF7 [3]): 116%; Activity (SF-268 [4]): 107%
CCOC(=O)N(C)/N=N/c1nc(OCc2ccccc2)c2nc[nH]c2n1	58.3 h	90%	103%	91%	–
CN(/N=N/c1nc(OCc2ccccc2)c2nc[nH]c2n1)C(=O)c1cccnc1	8.83 h	–	–	–	–
CC(=O)N(C)/N=N/c1nc(OCc2ccccc2)c2nc[nH]c2n1	58.3 h	89%	99%	78%	–
CN(/N=N/c1nc(OCc2ccccc2)c2nc[nH]c2n1)C(=O)Oc1ccccc1	19.2 h	87%	107%	102%	–
CN(/N=N/c1nc(OCc2ccccc2)c2nc[nH]c2n1)C(=O)c1ccc([N+](=O)[O-])cc1	16 h	–	–	–	–
CN(/N=N/c1nc(OCc2ccccc2)c2nc[nH]c2n1)C(=O)Oc1ccc(C(N)=O)cc1	6.42 h	–	–	–	–
CN(/N=N/c1nc(OCc2ccccc2)c2nc[nH]c2n1)C(=O)Oc1ccc(S(N)(=O)=O)cc1	2.82 h	–	–	–	–
CC(=O)Nc1ccc(OC(=O)N(C)/N=N/c2nc(OCc3ccccc3)c3nc[nH]c3n2)cc1	19.3 h	–	–	–	–
CN(/N=N/c1nc(OCc2ccccc2)c2nc[nH]c2n1)C(=O)c1ccccc1	38.3 h	93%	107%	79%	–
Cn1nnc2c(C(N)=O)ncn2c1=O [TEMOZOLOMIDE]	–	–	–	–	half-life ([1]; buffer): 0.417 h; IC50 (NCI [8]): 79 µM; TGI (NCI [8]): > 100 µM; CC50 (NCI [8]; read-out: LC50 (the source's name)): > 100 µM; IC50 [9]: 100 µM; IC50 (NCI [10]): 100 µM; IC50 (NCI [11]): 93 µM; IC50 (NCI [12]): 98 µM; IC50 (carcinoma cell line): 91 µM; IC50 (NCI [13]): 98 µM; IC50 (NCI [14]): 100 µM; IC50 (NCI [15]): 100 µM
